Hits are enriched below; roughly 3.5% of the tested compounds scored in any of these assays.
MrgX1 allo act – positive allosteric modulators of MrgX1, primary screen, HEK293 cells, Fluo-4 calcium flux; actives 0.63% (n = 310,000); FDSS; active compounds read high; B-score at 10 µM; Mas-related G-protein coupled receptor member X1 (Homo sapiens), Q96LB2;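 active = plate-corrected calcium response at least 3 library SD above typical, normal starting fluorescence, not activating the receptor alone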;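 also: compound read alongside a low EC10 to EC30 dose of BAM8-22 agonist; peak minus trough fluorescence over baseline measured at the second addition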
Target sequence (Q96LB2 whole entry, looked up): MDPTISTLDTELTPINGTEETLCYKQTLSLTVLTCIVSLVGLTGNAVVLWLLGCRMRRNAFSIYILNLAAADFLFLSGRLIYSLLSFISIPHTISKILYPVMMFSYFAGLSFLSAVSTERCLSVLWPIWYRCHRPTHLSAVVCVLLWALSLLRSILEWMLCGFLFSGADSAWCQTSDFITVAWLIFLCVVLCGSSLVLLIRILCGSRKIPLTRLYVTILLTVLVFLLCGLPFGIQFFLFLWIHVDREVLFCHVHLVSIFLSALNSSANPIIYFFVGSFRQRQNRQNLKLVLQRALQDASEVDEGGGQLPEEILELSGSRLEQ
MrgX1 antagonist – antagonists of human MrgX1 receptor, primary screen, HEK293 cells, Fluo-4 calcium flux. BAM8-22 antagonism; active compounds read low. actives 1.3% (n = 310,000). B-score at 10 µM. Mas-related G-protein coupled receptor member X1 (Homo sapiens), Q96LB2;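 active = calcium-response B-score plate-corrected more than 3 library SD below zero, starting fluorescence within 5 deviations, no agonist response on first addition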;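 also: peak minus trough fluorescence over baseline after final BAM8-22 challenge near maximal dose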
MrgX1 agonist – agonists of human MrgX1 receptor, primary screen, HEK293 cells, Fluo-4 calcium flux; Mas-related G-protein coupled receptor member X1 (Homo sapiens), Q96LB2; Fluo-4 calcium fluorescence, agonist mode; active compounds read high; B-score at 10 µM; actives 0.44% (n = 310,000);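 active = calcium response B-score plate-corrected fluorescence ratio at least 3 library SD, with starting fluorescence B-score inside 5 SD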
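Material: HEK293 cells stably expressing human MrgX1 receptor | Quantity: 15,000 cells per well | Times: Cells plated overnight, dye loaded 0.5 h 37 °C, 0.5 h room temperature | Measured by: Kinetic Fluo-4 NW fluorescence of intracellular calcium | Control set: Positive and negative controls per plate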
RGS4 inh – RGS4 inhibitors, primary screen, cell-based, HEK293 M3R inducible RGS4, calcium flux; AID 463165, 2010; Fluo-4 calcium flux; active compounds read high; triggered by carbachol at its EC20; B-score at 10 µM; Regulator of G-protein signaling 4 (Homo sapiens), P49798; actives 0.45% (n = 310,000);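 active = B-score, a plate-corrected calcium signal, over three deviations above library mean, with baseline fluorescence within five deviations of library mean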;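 also: RGS4 expression induced by doxycycline in cells with stable M3 receptor; B-score is computed from the integrated fluorescence ratio over baseline after carbachol; higher B-score means a larger calcium signal and so more RGS4 inhibition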
Target sequence (P49798 whole entry, looked up): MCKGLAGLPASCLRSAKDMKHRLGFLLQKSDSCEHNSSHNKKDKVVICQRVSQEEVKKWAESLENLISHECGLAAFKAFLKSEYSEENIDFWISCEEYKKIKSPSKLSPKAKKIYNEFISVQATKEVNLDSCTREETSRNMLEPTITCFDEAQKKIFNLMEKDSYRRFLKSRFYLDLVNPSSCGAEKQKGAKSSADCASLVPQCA
RGS4 act – RGS4 potentiators or activators, primary screen, cell-based, HEK293 M3R inducible RGS4, calcium flux; actives 0.92% (n = 310,000); B-score at 10 µM; carbachol calcium flux Fluo4; active compounds read low;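 active = B-score of the integrated calcium signal more than 4 SD below the library mean, with starting fluorescence not abnormally high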;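 also: negative B-score means reduced calcium response which marks RGS4 activation or potentiation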
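Assay system: HEK293 FlpIn-TREx cells, stable M3R, doxycycline-inducible RGS4 / Probe or stimulus: carbachol, ECmax concentration / Times: overnight RGS4 induction, 30 min dye load 37 °C, 20 min compound RT / Signal: kinetic calcium fluorescence imaging with Fluo4-AM dye, 2 µM / Measure: Agonist-evoked peak-minus-minimum fluorescence over baseline, integrated ratio, B score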
Of the large screens only hits and unclear results are named; the others gave an inactive call.

O=C(N/N=C/c1c[nH]c2ccccc12)C1CC1(c1ccccc1)c1ccccc1 (centres undefined)	none
Cc1ccccc1NC1=NCC(c2ccc([N+](=O)[O-])cc2)S1 (centres undefined)	MrgX1 antagonist -5.7
CCN1/C(=C/C(C)=C/c2sc3ccccc3[n+]2CC)Sc2ccccc21	MrgX1 antagonist -6.4
CCOC(=O)c1ccc(NC(=S)NCCc2ccccc2)cc1	none
CCC1=NN2C(=N)/C(=C/c3ccc(OS(=O)(=O)c4ccccc4)cc3)C(=O)N=C2S1	MrgX1 agonist 38.8
C=C(C)COc1cc2oc(=O)c(CC(=O)N3C[C@H]4C[C@@H](C3)c3cccc(=O)n3C4)c(C)c2cc1Cl	none
CCOC(=O)C1(Cc2cccc(OC)c2)CCCN(C(=O)CCc2cccnc2)C1 (centres undefined)	none
Nc1nonc1C(=O)NCCNCc1cc(Br)ccc1OCc1ccccc1F	none
COc1ccc(CCNC(=O)c2c(Cl)ccc(Cl)c2OC)cc1OC	none
Cc1cc2oc(=O)cc(CN(C)Cc3ccccc3F)c2cc1Cl	RGS4 act -7
OC1(c2cccs2)CN(c2ccc(Cl)cc2)C2=[N+]1CCCC2 (centres undefined)	RGS4 act -9.1
O=C(NC(c1cccnc1)C(F)(F)F)c1cc(COc2ccc3c(c2)CCCC3)on1 (centres undefined)	RGS4 act -7.1
COc1ccc(NC(=O)C(=O)NNC(=O)C(C)Oc2ccc(Cl)cc2Cl)cc1 (centres undefined)	MrgX1 antagonist -6.2
COc1ccc(OC)c(/C=C2\Oc3cc(OCC(=O)N4CCC(C(=O)O)CC4)ccc3C2=O)c1	MrgX1 agonist 55
Cc1ccc(/C=N/NC(=O)Cc2cccn2C)s1	MrgX1 allo act 6.53
O=C(COC(=O)Cc1c(Cl)cccc1Cl)Nc1ccc2[nH]c(=O)[nH]c2c1	none
O=C(NC(=S)Nc1cccc(S(=O)(=O)NC2=NCCC2)c1)c1cc(-c2ccco2)nc2ccccc12	MrgX1 antagonist -4.9
Cc1ccc(NC(=O)c2cc(S(=O)(=O)N3CCCC3)cn2C)cc1	none
Cc1ccc(C)c(Cn2c(C(=O)OC(C)C)cc3c2ccn3C)c1	RGS4 act -6.99
CCOC(=O)c1[nH]c2ccc(F)cc2c1NC(=O)CCN1CCOCC1	none
CCOc1ccc2nc(N3CCC(C(=O)N4CCN(c5ncccn5)CC4)CC3)sc2c1	MrgX1 antagonist -8.08
CCO[C@@H]1OC(C(=O)NCc2nc3ccccc3[nH]2)=C[C@H](c2ccc(C(F)(F)F)cc2)[C@H]1CCCO	none
CC1(C)CCCN(C(=O)c2ccc3c(c2NCCO)C(=O)c2ccccc2C3=O)C1	MrgX1 allo act 15
COc1cc(NC(=O)CCN2CCN(C/C=C/c3ccccc3)CC2)cc(OC)c1	none
COc1ccc(C(=O)c2sc3nc(-c4ccccc4)ccc3c2N)cc1	MrgX1 allo act 11
COc1ccc2c(c1)C=C(CN1CCN(C3CCCC3)C(CCO)C1)CO2 (centres undefined)	RGS4 act -6.98
O=c1c2cc(Cl)cc(Cl)c2nc2n1CCC2	none
CCN(CC(=O)Nc1ccccc1OC)C(=O)c1cc(S(=O)(=O)N2CCCCCC2)ccc1OC	none
COc1ccc(CCNC(=O)c2cccs2)cc1	none
CC(C)(C)c1ccc(/C=C/C(=O)Nc2nncs2)cc1	MrgX1 antagonist -4.84
COc1cccc(NC(=O)Cn2c(CCC(=O)O)ccc2-c2ccc(C)cc2)c1	none
Cc1cc(C(=O)N/N=C/C=C/c2ccc(Br)cc2)n[nH]1	MrgX1 antagonist -5.6
CC1CCCN(c2ccc(C(=O)NCc3ccco3)cc2[N+](=O)[O-])C1 (centres undefined)	MrgX1 antagonist -6.35
CCN(CC)S(=O)(=O)c1cccc(C(=O)/C=C2/N(C)c3ccccc3C2(C)C)c1	RGS4 act -7
O=C(NCCCN1CCOCC1)c1cc(Cl)ccc1OCc1ccccc1	none
Cc1nnc(SCC(=O)Nc2cc(-c3cc(C)c(C)cc3C)nn2-c2ccccc2)s1	none
NC(=O)c1cc(S(=O)(=O)Nc2ccc(OC(F)(F)F)cc2)cs1	none
Oc1ccc(Cl)cc1C1=NNC(c2cccs2)C1 (centres undefined)	MrgX1 antagonist -5.6
COc1ccc2c(/C=C/c3cc[n+](C)cc3)c[nH]c2c1	MrgX1 antagonist -5.8
COc1ccc(-c2csc(NC(=O)c3ccc(OCC(=O)N4CCOCC4)c(OC)c3)n2)cc1	MrgX1 antagonist -5.1
COc1ccccc1OCCCOc1ccc(/C=C2\SC(=O)NC2=O)cc1OC	RGS4 act -7.73
O=c1c2c(nc3n1CCCCC3)sc1c(O)c(Br)ccc12	MrgX1 antagonist -5.4
COc1ccccc1NC(=O)CSc1nc(N)c(C#N)cc1C#N	none
NC(=O)c1ccc(NC(=O)CCN2C(=O)c3ccccc3C2=O)cc1	none
CCCCCCNC(=O)CCc1nc2cccnc2n1Cc1ccc(OC)cc1	none
Clc1cccc(Sc2ccc(-c3ccccn3)s2)c1	none
COC(=O)c1cc2sccc2n1Cc1nc(-c2cccc(Cl)c2)oc1C	none
CC(=O)N1CCc2cc(S(=O)(=O)CCC(=O)Nc3cc(C)cc(C)c3)ccc21	none
COCCCNCCOc1ccc(C(C)(C)c2ccccc2)cc1	RGS4 act -7.8
CCCCc1cc(=O)oc2cc(C)cc(OC(C)C(=O)NC(Cc3c[nH]c4ccc(O)cc34)C(=O)O)c12 (centres undefined)	none
S=C(Nc1ccc(N2CCOCC2)cc1)Nc1ccc2nc(-c3ccco3)c(-c3ccco3)nc2c1	RGS4 act -7
C=C(C)C(=O)N1CC2(CC(c3cccc(NC(=O)/C(C)=C\C)c3)=NO2)C[C@H]1C(N)=O (some centres undefined)	MrgX1 antagonist -4.8
COc1ccc([N+](=O)[O-])c(S(=O)(=O)c2ccccc2)n1	MrgX1 antagonist -6.2
